Laboratory results taken from ChEMBL document CHEMBL1137990, “Design and synthesis of novel indole beta-diketo acid derivatives as HIV-1 integrase inhibitors” (J Med Chem, 2004).

What was measured:
[1] = target: Human immunodeficiency virus type 1 integrase (Human immunodeficiency virus 1) (UniProt Q7ZJM1); experiment: Selectivity index against HIV-1 integrase
[2] = target: T1, Human immunodeficiency virus type 1 integrase (Human immunodeficiency virus 1, UniProt Q7ZJM1); experiment: Inhibitory concentration against HIV-1 integrase mediated strand transfer reaction
T1 sequence (Q7ZJM1 whole entry): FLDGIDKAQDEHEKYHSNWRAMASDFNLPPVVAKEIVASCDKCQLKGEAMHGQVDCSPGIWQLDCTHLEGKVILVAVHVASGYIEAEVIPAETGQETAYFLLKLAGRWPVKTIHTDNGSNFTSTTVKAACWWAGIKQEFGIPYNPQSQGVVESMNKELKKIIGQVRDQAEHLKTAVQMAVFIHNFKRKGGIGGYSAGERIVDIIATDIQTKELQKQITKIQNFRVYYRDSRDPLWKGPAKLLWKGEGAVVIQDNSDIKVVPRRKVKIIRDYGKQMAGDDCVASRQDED
Procedure, shortened: (§1)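 Wild-type IN at 200 nM final, preincubated with inhibitor for 30 min at 30 °C in buffer of 50 mM NaCl, 1 mM HEPES pH 7.5, 50 µM EDTA, 50 µM DTT, 10% glycerol, 7.5 mM MnCl₂, 0.1 mg/mL BSA, 10 mM 2-mercaptoethanol, 10% DMSO, 25 mM MOPS pH 7.2. Then 20 nM 5′-³²P-labeled linear oligonucleotide substrate added, 1 h more; quenched with formamide/EDTA loading dye; products resolved on gel.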

[3] = Therapeutic index is the ratio of CC50 to that of EC50; conditions: human; read-out: Therapeutic index
Procedure, shortened: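 CC50/EC50 ratio, both values from the same plate. CEM-SS cells were infected with HIV-1 RF (MOI 0.3) or left uninfected, with serial compound dilutions. Cultures ran 6 days at 37 °C. Viability was read by XTT absorbance at 450 nm.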

[4] = target: T1, Human immunodeficiency virus type 1 integrase; experiment: Inhibitory concentration against HIV-1 integrase mediated 3' processing reaction; procedure, shortened: as §1
CEM-SS = experiment: Cytotoxic concentration against HIV-1 was evaluated in human T-cell line CEM-SS; format: functional
Procedure, shortened: (§2)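 CEM-SS human T cells at 5 × 10³ cells/well infected with HIV-1 RF (MOI 0.3). Serial compound dilutions added at once; cultured 6 days at 37 °C, 5% CO₂. Viability read by XTT (0.2 mg/mL, 4 h) absorbance at 450 nm. AZT and dextran sulfate run as controls. Toxicity measured on the same plate in uninfected CEM-SS cells.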

[5] = tested on: Human immunodeficiency virus 1; experiment: Effective concentration required for the inhibition of HIV-1 cytopathic effect; format: functional, organism-based; procedure, shortened: as §2

Human immunodeficiency virus type 1 integrase (Human immunodeficiency virus 1), sequence (Q7ZJM1 as listed by the source): as the sequence (Q7ZJM1 whole entry) above

Selectivity index [1]	IC50 [2] [µM]	IC50 [4] [µM]	EC50 [5] [µM]	SMILES	selectivity ratio [3]	CC50 (CEM-SS) [µM]
50	2	100	37	Cn1cc(/C(O)=C/C(=O)C(=O)O)c2ccccc21	> 5.4	> 200
5	2	11	> 200	Cn1c(/C(O)=C/C(=O)C(=O)O)cc2cc3c(cc21)OCO3	–	> 200
> 1.6	60	> 100	> 31	COC(=O)C(=O)CC(=O)c1cn(C)c2cc3c(cc12)OCO3	–	31
15	3	45	123	CCn1cc(/C(O)=C/C(=O)C(=O)O)c2cc3c(cc21)OCO3	> 1.6	> 200
2	45	100	> 106	COC(=O)C(=O)CC(=O)c1cc2ccccc2n1C	–	106
11	5	55	> 57	CCn1c(/C(O)=C/C(=O)C(=O)O)cc2cc3c(cc21)OCO3	–	57
10	1.6	16	> 110	CCn1c(/C(O)=C/C(=O)C(=O)O)cc2ccccc21	–	110
> 3.8	26	> 100	19	CCn1cc(C(=O)CC(=O)C(=O)OC)c2ccccc21	> 10.5	> 200
20	1	20	–	O=C(O)C(=O)/C=C(\O)c1cc2ccccc2n1Cc1ccccc1	–	–
7	14	100	> 1.1	COC(=O)C(=O)CC(=O)c1cc2cc3c(cc2n1Cc1ccccc1)OCO3	–	1.1
17	2	35	> 3.8	O=C(O)C(=O)/C=C(\O)c1cc2cc3c(cc2n1Cc1ccccc1)OCO3	–	3.8
–	–	–	> 60	CCn1c(C(=O)CC(=O)C(=O)OC)cc2ccccc21	–	60
31	3	93	9	CCn1cc(/C(O)=C/C(=O)C(=O)O)c2ccccc21	12	108
2	50	100	> 200	COC(=O)C(=O)CC(=O)c1cc2cc3c(cc2n1C)OCO3	–	> 200
1.3	65	85	> 75	CCn1c(C(=O)CC(=O)C(=O)OC)cc2cc3c(cc21)OCO3	–	75
33	3	100	> 108	Cn1cc(/C(O)=C/C(=O)C(=O)O)c2cc3c(cc21)OCO3	–	108
8	6	50	> 81	Cn1c(/C(O)=C/C(=O)C(=O)O)cc2ccccc21	–	81

SMILES	Selectivity index [1]	IC50 [2] [µM]	IC50 [4] [µM]	EC50 [5] [µM]	selectivity ratio [3]	CC50 (CEM-SS) [µM]
O=C(O)C(=O)/C=C(\O)c1cn(Cc2ccccc2)c2ccccc12	12	1	12	–	–	–
